According to ChEMBL document CHEMBL1795341, “Efficient synthesis, structural characterization and anti-microbial activity of chiral aryl boronate esters of 1,2-O-isopropylidene-α-D-xylofuranose” (2011):
In brackets after ≈: the same amount, converted by molar mass.

Legend:
Assay type in all cases: functional
Bacillus subtilis = experiment: Antibacterial activity against Bacillus subtilis MTCC 441 by broth microdilution method
Staphylococcus aureus = experiment: Antibacterial activity against Staphylococcus aureus MTCC 96 by broth microdilution method
[1] = tested on: Staphylococcus epidermidis; experiment: Antibacterial activity against Staphylococcus epidermidis MTCC 2639 by broth microdilution method
Escherichia coli = experiment: Antibacterial activity against Escherichia coli MTCC 443 by broth microdilution method
Pseudomonas aeruginosa = experiment: Antibacterial activity against Pseudomonas aeruginosa MTCC 741 by broth microdilution method
Klebsiella pneumoniae = experiment: Antibacterial activity against Klebsiella pneumoniae MTCC 618 by broth microdilution method
Candida albicans [2] = experiment: Antifungal activity against Candida albicans MTCC 227 at 100 ug after 48 hrs by agar well diffusion method; conditions: MTCC 227, 48 h, read-out: DIZ
How it was run: (§1)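 Agar well diffusion on potato dextrose agar; 0.5 ml week-old culture spread over solidified plates, 6 mm wells bored. Compounds dissolved in DMSO at different concentrations and added to wells, with controls. Incubated 27 °C for 48 h; inhibition zone diameter measured in mm; three to four replicates per treatment.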

Candida albicans [3] = experiment: Antifungal activity against Candida albicans MTCC 227 at 150 ug after 48 hrs by agar well diffusion method; conditions: MTCC 227, 48 h, read-out: DIZ; how it was run: as §1
Diutina rugosa [4] = experiment: Antifungal activity against Candida rugosa NCIM 3462 at 100 ug after 48 hrs by agar well diffusion method; conditions: NCIM 3462, 48 h, read-out: DIZ; how it was run: as §1
Diutina rugosa [5] = experiment: Antifungal activity against Candida rugosa NCIM 3462 at 150 ug after 48 hrs by agar well diffusion method; conditions: NCIM 3462, 48 h, read-out: DIZ; how it was run: as §1
Saccharomyces cerevisiae [6] = experiment: Antifungal activity against Saccharomyces cerevisiae MTCC 36 at 100 ug after 48 hrs by agar well diffusion method; conditions: MTCC 36, 48 h, read-out: DIZ; how it was run: as §1
Saccharomyces cerevisiae [7] = experiment: Antifungal activity against Saccharomyces cerevisiae MTCC 36 at 150 ug after 48 hrs by agar well diffusion method; conditions: MTCC 36, 48 h, read-out: DIZ; how it was run: as §1
Aspergillus niger [8] = experiment: Antifungal activity against Aspergillus niger MTCC 282 at 100 ug after 48 hrs by agar well diffusion method; conditions: MTCC 282, 48 h, read-out: DIZ; how it was run: as §1
Aspergillus niger [9] = experiment: Antifungal activity against Aspergillus niger MTCC 282 at 150 ug after 48 hrs by agar well diffusion method; conditions: MTCC 282, 48 h, read-out: DIZ; how it was run: as §1

| SMILES | MIC (Bacillus subtilis) [mg/L] | MIC (Staphylococcus aureus) [mg/L] | MIC [1] [mg/L] | MIC (Escherichia coli) [mg/L] | MIC (Pseudomonas aeruginosa) [mg/L] | MIC (Klebsiella pneumoniae) [mg/L] | zone of inhibition at 100 µg/disc (Candida albicans [2]) [mm] | zone of inhibition at 150 µg/disc (Candida albicans [3]) [mm] | zone of inhibition at 100 µg/disc (Diutina rugosa [4]) [mm] | zone of inhibition at 150 µg/disc (Diutina rugosa [5]) [mm] | zone of inhibition at 100 µg/disc (Saccharomyces cerevisiae [6]) [mm] | zone of inhibition at 150 µg/disc (Saccharomyces cerevisiae [7]) [mm] | zone of inhibition at 100 µg/disc (Aspergillus niger [8]) [mm] | zone of inhibition at 150 µg/disc (Aspergillus niger [9]) [mm] |
| --- | --- | --- | --- | --- | --- | --- | --- | --- | --- | --- | --- | --- | --- | --- |
| CC1(C)O[C@H]2O[C@@H]3COB(c4ccsc4)O[C@@H]3[C@H]2O1 | 75 (≈ 266 µM) | 37.5 (≈ 133 µM) | 18.8 (≈ 66.5 µM) | 4.68 (≈ 16.6 µM) | 18.8 (≈ 66.5 µM) | 75 (≈ 266 µM) | 0 | 7 | 14 | 20 | 10 | 14 | 12 | 16 |
| CC1(C)O[C@H]2O[C@@H]3COB(c4ccccc4)O[C@@H]3[C@H]2O1 | 37.5 (≈ 136 µM) | 75 (≈ 272 µM) | 18.8 (≈ 67.9 µM) | 18.8 (≈ 67.9 µM) | 37.5 (≈ 136 µM) | 75 (≈ 272 µM) | 0 | 6 | 0 | 0 | 0 | 0 | 8 | 12 |
| CC1(C)O[C@H]2O[C@@H]3COB(c4ccc(F)cc4)O[C@@H]3[C@H]2O1 | 75 (≈ 255 µM) | 18.8 (≈ 63.8 µM) | 75 (≈ 255 µM) | 37.5 (≈ 128 µM) | 75 (≈ 255 µM) | 37.5 (≈ 128 µM) | 6 | 8 | 11 | 14 | 7 | 10 | 0 | 6 |
| C=Cc1ccc(B2OC[C@H]3O[C@@H]4OC(C)(C)O[C@@H]4[C@H]3O2)cc1 | 75 (≈ 248 µM) | 75 (≈ 248 µM) | 75 (≈ 248 µM) | 150 (≈ 496 µM) | 37.5 (≈ 124 µM) | 150 (≈ 496 µM) | 6 | 9 | 0 | 0 | 6 | 8 | 9 | 14 |
| COc1ccc(B2OC[C@H]3O[C@@H]4OC(C)(C)O[C@@H]4[C@H]3O2)cc1 | 150 (≈ 490 µM) | 150 (≈ 490 µM) | 150 (≈ 490 µM) | 150 (≈ 490 µM) | 150 (≈ 490 µM) | 75 (≈ 245 µM) | 0 | 0 | 7 | 10 | 0 | 0 | 0 | 0 |
| Cc1ccc(B2OC[C@H]3O[C@@H]4OC(C)(C)O[C@@H]4[C@H]3O2)cc1 | 150 (≈ 517 µM) | 150 (≈ 517 µM) | 150 (≈ 517 µM) | 150 (≈ 517 µM) | 150 (≈ 517 µM) | 150 (≈ 517 µM) | 0 | 0 | 0 | 6 | 0 | 0 | 0 | 0 |
| CC1(C)O[C@H]2O[C@@H]3COB(c4ccc(C=O)cc4)O[C@@H]3[C@H]2O1 | 18.8 (≈ 61.7 µM) | 9.38 (≈ 30.8 µM) | 18.8 (≈ 61.7 µM) | 4.68 (≈ 15.4 µM) | 37.5 (≈ 123 µM) | 4.68 (≈ 15.4 µM) | 12 | 14 | 13 | 17 | 14 | 19 | 6 | 8 |
| CC1(C)O[C@H]2O[C@@H]3COB(c4cccc([N+](=O)[O-])c4)O[C@@H]3[C@H]2O1 | 2.34 (≈ 7.29 µM) | 4.68 (≈ 14.6 µM) | 9.38 (≈ 29.2 µM) | 9.38 (≈ 29.2 µM) | 18.8 (≈ 58.4 µM) | 4.68 (≈ 14.6 µM) | 13 | 18 | 16 | 20 | 11 | 16 | 14 | 18 |
| CC1(C)O[C@H]2O[C@@H]3COB(c4cccs4)O[C@@H]3[C@H]2O1 | 75 (≈ 266 µM) | 150 (≈ 532 µM) | 37.5 (≈ 133 µM) | 150 (≈ 532 µM) | 75 (≈ 266 µM) | 150 (≈ 532 µM) | 0 | 6 | 9 | 13 | 12 | 17 | 9 | 11 |
| CC1(C)O[C@H]2O[C@@H]3COB(c4ccc5ccccc5c4)O[C@@H]3[C@H]2O1 | 150 (≈ 460 µM) | 150 (≈ 460 µM) | 75 (≈ 230 µM) | 150 (≈ 460 µM) | 150 (≈ 460 µM) | 150 (≈ 460 µM) | 6 | 9 | 13 | 16 | 7 | 11 | 0 | 4 |
| C[C@@H]1[C@H](O)[C@@H](C)/C=C/C=C/C=C/C=C/C=C/C=C/C=C/[C@H](O[C@@H]2O[C@H](C)[C@@H](O)[C@H](N)[C@@H]2O)C[C@@H]2O[C@](O)(C[C@@H](O)C[C@@H](O)[C@H](O)CC[C@@H](O)C[C@@H](O)CC(=O)O[C@H]1C)C[C@H](O)[C@H]2C(=O)O [AMPHOTERICIN B] |  |  |  |  |  |  | 23.5 |  | 21 |  | 22 |  | 25 |  |
| CC1(C)S[C@@H]2[C@H](NC(=O)Cc3ccccc3)C(=O)N2[C@H]1C(=O)O [PENICILLIN G] | 1.56 (≈ 4.67 µM) | 1.56 (≈ 4.67 µM) | 3.12 (≈ 9.35 µM) | 12.5 (≈ 37.4 µM) | 12.5 (≈ 37.4 µM) | 6.25 (≈ 18.7 µM) |  |  |  |  |  |  |  |  |
| CN[C@@H]1[C@H](O[C@H]2[C@H](O[C@H]3[C@H](O)[C@@H](O)[C@H](N=C(N)N)[C@@H](O)[C@@H]3N=C(N)N)O[C@@H](C)[C@]2(O)C=O)O[C@@H](CO)[C@H](O)[C@H]1O [STREPTOMYCIN] | 6.25 (≈ 10.7 µM) | 6.25 (≈ 10.7 µM) | 3.12 (≈ 5.37 µM) | 6.25 (≈ 10.7 µM) | 1.56 (≈ 2.69 µM) | 3.12 (≈ 5.37 µM) |  |  |  |  |  |  |  |  |
